Source: ChEMBL document CHEMBL1671866, “Genotyping as a tool for antibiotic resistance surveillance of Neisseria gonorrhoeae in New Caledonia: evidence of a novel genotype associated with reduced penicillin susceptibility” (2008)
Values after ≈ are worked out from the molar mass of the structure shown.

Tests used:
Assay type in all cases: functional
Neisseria gonorrhoeae [1] = test: Antibacterial activity against Neisseria gonorrhoeae harboring wild-type penA and GS A102S mutant genes by Etest method
Method in brief: (§1)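 Penicillin G MIC (µg/ml) by E-test gradient strip on chocolate agar plus PolyVitex, read where the inhibition zone meets the strip. Test organisms were clinical gonococcal isolates from New Caledonia, grouped by genotype. Archival chromosomally mediated resistant isolates and 12 WHO reference strains served as controls.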

Neisseria gonorrhoeae [2] = test: Antibacterial activity against Neisseria gonorrhoeae harboring wild-type ponA gene by disk agar diffusion method
Method in brief: (§2)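 Clinical N. gonorrhoeae isolates from sexually transmitted infections in New Caledonia, collected over about 3 years. Susceptibility to conventional antibiotics was tested by disk agar diffusion, and beta-lactamase production by nitrocefin discs. Archival chromosomally mediated resistant isolates and WHO reference strains (WHO-C, -G, -L, -M, -O, -P; 07QA-01 to -06) served as controls.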

Neisseria gonorrhoeae [3] = test: Antibacterial activity against Neisseria gonorrhoeae harboring wild-type GA and wild-type penA genes by Etest method; method in brief: as §1
Neisseria gonorrhoeae [4] = test: Antibacterial activity against Neisseria gonorrhoeae harboring GS A102S mutant gene by disk agar diffusion method; method in brief: as §2
Neisseria gonorrhoeae [5] = test: Antibacterial activity against Neisseria gonorrhoeae harboring wild-type penA and porB1a genes by Etest method; method in brief: as §1
Neisseria gonorrhoeae [6] = test: Antibacterial activity against Neisseria gonorrhoeae harboring porB1a gene by disk agar diffusion method; method in brief: as §2
Neisseria gonorrhoeae [7] = test: Antibacterial activity against Neisseria gonorrhoeae harboring ponA L421P mutant gene by disk agar diffusion method; method in brief: as §2
Neisseria gonorrhoeae [8] = test: Antibacterial activity against Neisseria gonorrhoeae harboring wild-type penA and DA G101D mutant genes by Etest method; method in brief: as §1
Neisseria gonorrhoeae [9] = test: Antibacterial activity against Neisseria gonorrhoeae by disk agar diffusion method
Method in brief: (§3)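 Clinical isolates were collected from sexually transmitted infections in New Caledonia over nearly 3 years. They were tested in vitro against conventional antibiotics by disk agar diffusion. Archival chromosomally mediated resistant isolates and 12 reference strains served as controls: WHO-C, -G, -L, -M, -O, -P and 07QA-01 to 07QA-06.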

Neisseria gonorrhoeae [10] = test: Antibacterial activity against Neisseria gonorrhoeae harboring GS gene by disk agar diffusion method; method in brief: as §2
Neisseria gonorrhoeae [11] = test: Antibacterial activity against Neisseria gonorrhoeae harboring wild-type GA gene by disk agar diffusion method; method in brief: as §2
Neisseria gonorrhoeae [12] = test: Antibacterial activity against Neisseria gonorrhoeae harboring porB1b and DA G101D mutant genes by disk agar diffusion method; method in brief: as §2
Neisseria gonorrhoeae [13] = test: Antibacterial activity against Neisseria gonorrhoeae assessed as susceptible isolates by disk agar diffusion method; method in brief: as §3
Neisseria gonorrhoeae [14] = test: Antibacterial activity against Neisseria gonorrhoeae harboring wild-type GA and Asp-345a insertion in penA genes by Etest method; method in brief: as §1
Neisseria gonorrhoeae [15] = test: Antibacterial activity against Neisseria gonorrhoeae assessed as intermediate-resistant isolates by disk agar diffusion method; method in brief: as §2
Neisseria gonorrhoeae [16] = test: Antibacterial activity against Neisseria gonorrhoeae harboring Asp-345a insertion in penA and porB1a genes by Etest method; method in brief: as §1
Neisseria gonorrhoeae [17] = test: Antibacterial activity against Neisseria gonorrhoeae harboring KD gene by disk agar diffusion method; method in brief: as §2
Neisseria gonorrhoeae [18] = test: Antibacterial activity against Neisseria gonorrhoeae harboring Asp-345a insertion in penA and DA G101D mutant genes by Etest method; method in brief: as §1

CC1(C)S[C@@H]2[C@H](NC(=O)Cc3ccccc3)C(=O)N2[C@H]1C(=O)O [PENICILLIN G]
MIC (Neisseria gonorrhoeae [1]): 0.156 µg/mL (≈ 0.467 µM) | MIC (Neisseria gonorrhoeae [2]): 0.067 µg/mL (≈ 0.2 µM) | MIC (Neisseria gonorrhoeae [3]): 0.017 µg/mL (≈ 0.0508 µM) | MIC (Neisseria gonorrhoeae [4]): 0.155 µg/mL (≈ 0.464 µM) | MIC (Neisseria gonorrhoeae [5]): 0.011 µg/mL (≈ 0.0329 µM) | MIC (Neisseria gonorrhoeae [6]): 0.031 µg/mL (≈ 0.0927 µM) | MIC (Neisseria gonorrhoeae [7]): 0.059 µg/mL (≈ 0.176 µM) | MIC (Neisseria gonorrhoeae [8]): 0.016 µg/mL (≈ 0.0478 µM) | MIC (Neisseria gonorrhoeae [9]): 0.064 µg/mL (≈ 0.191 µM) | MIC (Neisseria gonorrhoeae [10]): 0.63 µg/mL (≈ 1.88 µM) | MIC (Neisseria gonorrhoeae [11]): 0.037 µg/mL (≈ 0.111 µM) | MIC (Neisseria gonorrhoeae [12]): 0.016 µg/mL (≈ 0.0478 µM) | Activity (Neisseria gonorrhoeae [13]): 60.1% | MIC (Neisseria gonorrhoeae [14]): 0.081 µg/mL (≈ 0.242 µM) | Activity (Neisseria gonorrhoeae [15]): 39.9% | MIC (Neisseria gonorrhoeae [16]): 0.07 µg/mL (≈ 0.209 µM) | MIC (Neisseria gonorrhoeae [17]): 1 µg/mL (≈ 2.99 µM) | MIC (Neisseria gonorrhoeae [18]): 0.133 µg/mL (≈ 0.398 µM)
